SMILES strings stand for the structures.

For test [1], the system named is Amaranthus blitum. In words: Herbicidal activity against Amaranthus blitum assessed as weed growth inhibition at 75 g/ha post-emergence treatment […]. The class given is functional. Particulars: read-out: GI. The procedure, abridged:
(§1)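 Pot-grown plants in the greenhouse, in clay soil (pH 6.5, 1.6% organic matter, 37.3% clay, CEC 12.1 cmol/kg). Compound was made up as a 100 g/L emulsified concentrate (DMF, Tween-80), diluted in water and sprayed at 75 g ai/ha. Pre-emergence spraying was 24 h after sowing; post-emergence at two-leaf (dicots) or one-leaf (monocots) stage. Untreated and DMF controls. Percent growth inhibition scored visually 15 days post-treatment.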

Test [2] has as its system Abutilon theophrasti. In words: Herbicidal activity against Abutilon theophrasti (velvetleaf) assessed as weed growth inhibition at 75 g/ha post-emergence treatment […]. The format is functional. As to conditions: read-out: GI. The essentials:
as §1

For test [3], the system named is Setaria viridis. In words: Herbicidal activity against Setaria viridis (green foxtail) assessed as weed growth inhibition at 75 g/ha post-emergence treatment […]. The class given is functional. Particulars: read-out: GI. The essentials: as §1
Test [4] deals with Digitaria sanguinalis. In words: Herbicidal activity against crabgrass Digitaria sanguinalis(hairy crabgrass) assessed as weed growth inhibition at 75 g/ha pre-emergence treatment […]. The format is functional. Particulars: read-out: GI. The essentials: as §1
For test [5], the system named is Chenopodium album. In words: Herbicidal activity against fat hen Chenopodium album assessed as weed growth inhibition at 75 g/ha post-emergence treatment […]. The format is functional. Particulars: read-out: GI. The procedure, abridged:
as §1

The test system of test [6] is Echinochloa crus-galli. In words: Herbicidal activity against Echinochloa crus-galli (barnyard grass) (barnyard grass) assessed as weed growth inhibition at 75 g/ha post-emergence treatment […]. Particulars: read-out: GI. The format is functional. The procedure, abridged:
as §1

Test [7] concerns Digitaria sanguinalis. In words: Herbicidal activity against crabgrass Digitaria sanguinalis(hairy crabgrass) assessed as weed growth inhibition at post-emergence treatment […]. The class given is functional, organism-based. The essentials: as §1
Test [8] relates to Digitaria sanguinalis. In words: Herbicidal activity against crabgrass Digitaria sanguinalis(hairy crabgrass) assessed as weed growth inhibition at 75 g/ha post-emergence treatment […]. Particulars: read-out: GI. The class given is functional. The procedure, abridged: as §1
The test system of test [9] is Amaranthus blitum. In words: Herbicidal activity against Amaranthus blitum assessed as weed growth inhibition at 75 g/ha pre-emergence treatment […]. The format is functional. Particulars: read-out: GI. The essentials: as §1
For test [10], the system named is Abutilon theophrasti. In words: Herbicidal activity against Abutilon theophrasti (velvetleaf) assessed as weed growth inhibition at 75 g/ha pre-emergence treatment […]. The class given is functional. As to conditions: read-out: GI. The essentials: as §1
For test [11], the system named is Abutilon theophrasti. In words: Herbicidal activity against Abutilon theophrasti (velvetleaf) assessed as weed growth inhibition at post-emergence treatment […]. The format is functional, organism-based. The procedure, abridged:
as §1

Test [12] has as its system Setaria viridis. In words: Herbicidal activity against Setaria viridis (green foxtail) assessed as weed growth inhibition at 75 g/ha pre-emergence treatment […]. The class given is functional. Particulars: read-out: GI. The essentials: as §1
Test [13] concerns Chenopodium album. In words: Herbicidal activity against fat hen Chenopodium album assessed as weed growth inhibition at 75 g/ha pre-emergence treatment […]. The class given is functional. As to conditions: read-out: GI. The essentials: as §1
Test [14] relates to Echinochloa crus-galli. In words: Herbicidal activity against Echinochloa crus-galli (barnyard grass) (barnyard grass) assessed as weed growth inhibition at 75 g/ha pre-emergence treatment […]. The format is functional. Particulars: read-out: GI. The procedure, abridged: as §1

Turning to `CN1C(=O)COc2cc(F)c(N3C(=O)c4ccc(F)cc4C3=O)cc21`, the inhibition of growth at 75 g/ha in the test with Amaranthus blitum [1], with Abutilon theophrasti [2], in the test on Setaria viridis [3], in the test on Digitaria sanguinalis [4], in the test on Chenopodium album [5] and in the test on Echinochloa crus-galli [6] was below 50% each time. In addition, the inhibition of growth at 75 g/ha in the test on Digitaria sanguinalis [8], with Amaranthus blitum [9], in the test with Abutilon theophrasti [10], with Setaria viridis [12], with Chenopodium album [13] and in the test with Echinochloa crus-galli [14] was below 50% in each case. In addition, the figures for the IC50 in the test with Digitaria sanguinalis [7] and in the test with Abutilon theophrasti [11] were 172 g/ha and 161 g/ha, respectively.

In the case of `C#CCN1C(=O)C(C)Oc2cc(F)c(N3C(=O)c4ccccc4C3=O)cc21` (stereo not drawn), the inhibition of growth at 75 g/ha is above 80% with Amaranthus blitum [1]; above 80% in the test on Abutilon theophrasti [2]; below 50% in the test on Setaria viridis [3]; below 50% in the test with Digitaria sanguinalis [4]; above 80% in the test on Chenopodium album [5]; below 50% in the test with Echinochloa crus-galli [6]. The inhibition of growth at 75 g/ha in the test on Digitaria sanguinalis [8] was below 50%; with Amaranthus blitum [9], above 80%; with Abutilon theophrasti [10], above 80%; in the test on Setaria viridis [12] it was below 50%; with Chenopodium album [13] it was above 80%; with Echinochloa crus-galli [14], below 50%. Besides, the IC50 in the test with Digitaria sanguinalis [7] came out at 161 g/ha; with Abutilon theophrasti [11] it was 7.5 g/ha.

For the compound `Cc1ccc2c(c1)C(=O)N(c1cc3c(cc1F)OC(C)C(=O)N3CC#CI)C2=O` (stereo not drawn), the inhibition of growth at 75 g/ha in the test on Amaranthus blitum [1] is above 80%; in the test on Abutilon theophrasti [2], above 80%; with Setaria viridis [3], below 50%; with Digitaria sanguinalis [4], below 50%; in the test on Chenopodium album [5], above 80%; in the test on Echinochloa crus-galli [6], below 50%. Further, the inhibition of growth at 75 g/ha in the test with Digitaria sanguinalis [8] was below 50%; in the test on Amaranthus blitum [9] it was above 80%; in the test with Abutilon theophrasti [10], above 80%; in the test on Setaria viridis [12], below 50%; in the test on Chenopodium album [13], above 80%; in the test with Echinochloa crus-galli [14], below 50%. The IC50 in the test on Digitaria sanguinalis [7] is given as above 1800 g/ha; in the test on Abutilon theophrasti [11] it was 30 g/ha.

For the compound `CN1C(=O)COc2cc(F)c(N3C(=O)c4cccc(F)c4C3=O)cc21`, the inhibition of growth at 75 g/ha was above 80% with Amaranthus blitum [1]; above 80% in the test on Abutilon theophrasti [2]; below 50% with Setaria viridis [3]; below 50% in the test on Digitaria sanguinalis [4]; above 80% in the test on Chenopodium album [5]; below 50% in the test with Echinochloa crus-galli [6]. Moreover, the inhibition of growth at 75 g/ha in the test with Digitaria sanguinalis [8] is below 50%; in the test on Amaranthus blitum [9], 50%; in the test on Abutilon theophrasti [10] it was 50%; in the test with Setaria viridis [12], below 50%; with Chenopodium album [13] it was 50%; with Echinochloa crus-galli [14], below 50%. The IC50 with Digitaria sanguinalis [7] was above 1800 g/ha; in the test on Abutilon theophrasti [11], 45 g/ha.

On to `C#CCN1C(=O)COc2cc(F)c(N3C(=O)c4cccc(C)c4C3=O)cc21`, for which the inhibition of growth at 75 g/ha with Amaranthus blitum [1] was below 50%; with Abutilon theophrasti [2] it was below 50%; with Setaria viridis [3] it was below 50%; in the test on Digitaria sanguinalis [4] it was below 50%; in the test with Chenopodium album [5] it was below 50%; in the test with Echinochloa crus-galli [6], 50%. The inhibition of growth at 75 g/ha in the test with Digitaria sanguinalis [8] was 50%; with Amaranthus blitum [9], below 50%; in the test with Abutilon theophrasti [10], below 50%; in the test with Setaria viridis [12], below 50%; in the test on Chenopodium album [13] it was below 50%; in the test on Echinochloa crus-galli [14], below 50%. The IC50 in the test with Digitaria sanguinalis [7] is 63 g/ha; in the test with Abutilon theophrasti [11] it was 87 g/ha.

Take `O=C1COc2cc(F)c(N3C(=O)c4ccccc4C3=O)cc2N1CC#CI`: the inhibition of growth at 75 g/ha in the test on Amaranthus blitum [1] was above 80%; in the test with Abutilon theophrasti [2] it was above 80%; in the test on Setaria viridis [3] it was 50%; with Digitaria sanguinalis [4], above 80%; with Chenopodium album [5], above 80%; in the test with Echinochloa crus-galli [6] it was below 50%. The inhibition of growth at 75 g/ha with Digitaria sanguinalis [8] is 50%; in the test on Amaranthus blitum [9], above 80%; in the test on Abutilon theophrasti [10] it was above 80%; in the test on Setaria viridis [12], 50%; in the test on Chenopodium album [13] it was above 80%; in the test with Echinochloa crus-galli [14] it was below 50%. Further, the IC50 is given as 68 g/ha in the test with Digitaria sanguinalis [7] and 3.9 g/ha in the test on Abutilon theophrasti [11].

For `O=C1COc2cc(F)c(N3C(=O)c4ccccc4C3=O)cc2N1CC#CBr`, the inhibition of growth at 75 g/ha in the test with Amaranthus blitum [1], in the test with Abutilon theophrasti [2], in the test on Setaria viridis [3], with Digitaria sanguinalis [4], with Chenopodium album [5] and in the test with Echinochloa crus-galli [6] was below 50% each time. Moreover, the inhibition of growth at 75 g/ha in the test with Digitaria sanguinalis [8], in the test with Amaranthus blitum [9], in the test on Abutilon theophrasti [10], with Setaria viridis [12], with Chenopodium album [13] and in the test with Echinochloa crus-galli [14] was below 50% in each case. The IC50 with Digitaria sanguinalis [7] turned out to be 314 g/ha; in the test on Abutilon theophrasti [11] it was 121 g/ha.

For the origin of these results see ChEMBL document CHEMBL3045292, “Synthesis and herbicidal activity of 2-(7-fluoro-3-oxo- 3,4-dihydro-2H-benzo[b][1,4]oxazin-6-yl)isoindoline-1,3-diones” (J Agric Food Chem, 2005).
